Experimental data reported in ChEMBL document CHEMBL3792306, “Antichagasic and trichomonacidal activity of 1-substituted 2-benzyl-5-nitroindazolin-3-ones and 3-alkoxy-2-benzyl-5-nitro-2H-indazoles” (Eur J Med Chem, 2016).

Columns and labels:
[1] = system: Trichomonas vaginalis; test: Trichomonacidal activity against metronidazole-sensitive Trichomonas vaginalis JH31A#4 trophozoites after 24 hrs by resazurin dye based fluorescence assay; format: functional, organism-based; details: JH31A#4, 24 h
Outline: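 Trophozoites in TYM with 10% FBS, 37 °C, 5% CO₂, seeded at 10⁵/mL in glass tubes. After 5 h, compounds added at 9.37–300 µM final (DMSO <0.2%). Viability read by resazurin fluorimetry after 24 h at 37 °C. Metronidazole 25 µM as reference. At least two runs in triplicate; IC50 with 95% limits by probit.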

[2] = system: Trypanosoma cruzi; test: Antichagasic activity against Trypanosoma cruzi CL-B5 epimastigotes […] assessed as growth inhibition after 72 hrs by beta galactosidase reporter gene assay; format: functional, organism-based
Outline: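 Then CPRG (200 µM final, pH 7.4) in Triton X-100 added for 3 h at 37 °C, A595 read. Triplicates, three independent runs; IC50 from dose–response of %growth inhibition, mean ± SD.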

[3] = Cytotoxicity against mouse L929 cells after 48 hrs by resazurin assay; format: cell-based; details: read-out: LC50
Outline: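 L929 fibroblasts, 15×10^3 cells/well in MEM, attached 3 h. Exposed to compounds for 48 h at 37 °C, 5% CO2. Resazurin (2 mM solution in PBS) added for 3 h; fluorescence read at 535/590 nm to give % cytotoxicity. Triplicate wells, three independent runs. LC50 taken from concentration vs %C curves, mean ± SD.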

[4] = Selectivity index, ratio of LC50 for mouse L929 cells to IC50 for Trypanosoma cruzi CL-B5 lacZ epimastigotes […]; format: toxicity, cell-based; details: read-out: Ratio LC50/IC50
Outline: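 SI = LC50 (L929, 48 h resazurin) / epimastigote IC50. […] CPRG (200 µM final, 0.9% Triton X-100, pH 7.4) added for 3 h at 37 °C, A595 read. Triplicates, n = 3; IC50 from %EGI curves.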

Row | SMILES | IC50 [1] | IC50 [2] | CC50 at 48 h [3] | selectivity ratio [4]
1 | COc1c2cc([N+](=O)[O-])ccc2nn1C | 18.5 µM |  |  | 
2 | CC(=O)n1c2ccc([N+](=O)[O-])cc2c(=O)n1Cc1ccccc1 | 213 µM | > 256 µM | > 256 µM | 
3 | O=C(O)CCn1c2ccc([N+](=O)[O-])cc2c(=O)n1Cc1ccccc1 |  | > 256 µM | > 256 µM | 
4 | Cc1ccc(S(=O)(=O)n2c3ccc([N+](=O)[O-])cc3c(=O)n2Cc2ccccc2)cc1 | 151 µM | 28.8 µM | > 256 µM | > 8.9
5 | CCOC(=O)n1c2ccc([N+](=O)[O-])cc2c(=O)n1Cc1ccccc1 | 419 µM | 49 µM | 122 µM | 2.49
6 | O=[N+]([O-])c1ccc2nn(Cc3ccccc3)c(OCCOc3c4cc([N+](=O)[O-])ccc4nn3Cc3ccccc3)c2c1 |  | > 256 µM | > 256 µM | 
7 | O=c1c2cc([N+](=O)[O-])ccc2n(CCCBr)n1Cc1ccccc1 | 80.2 µM | 2.9 µM | 25.2 µM | 8.69
8 | O=C(OCc1ccccc1)n1c2ccc([N+](=O)[O-])cc2c(=O)n1Cc1ccccc1 | 589 µM | 43.6 µM | 86.1 µM | 1.97
9 | NC(=O)CN1c2ccc([N+](=O)[O-])cc2C(=O)N(Cc2ccccc2)C1C(N)=O (centres undefined) |  | > 256 µM | > 256 µM | 
10 | COCCOc1c2cc([N+](=O)[O-])ccc2nn1Cc1ccccc1 | 107 µM | > 256 µM | > 256 µM | 
11 | COC(=O)C1Nc2ccc([N+](=O)[O-])cc2C(=O)N1Cc1ccccc1 (centres undefined) |  | 216 µM | > 256 µM | > 1.18
12 | COC(=O)CN1c2ccc([N+](=O)[O-])cc2C(=O)N(Cc2ccccc2)C1C(=O)OC (centres undefined) | 58.2 µM | > 256 µM | 205 µM | < 0.8
13 | NC(=O)C1Nc2ccc([N+](=O)[O-])cc2C(=O)N1Cc1ccccc1 (centres undefined) |  | > 256 µM | > 256 µM | 
14 | O=C(c1ccccc1)n1c2ccc([N+](=O)[O-])cc2c(=O)n1Cc1ccccc1 | 197 µM | > 256 µM | 146 µM | < 0.57
15 | O=c1c2cc([N+](=O)[O-])ccc2n(CCOc2c3cc([N+](=O)[O-])ccc3nn2Cc2ccccc2)n1Cc1ccccc1 |  | > 256 µM | > 256 µM | 
16 | CCOC(=O)CCCn1c2ccc([N+](=O)[O-])cc2c(=O)n1Cc1ccccc1 | 192 µM | 11.1 µM | 78.1 µM | 7.01
17 | COC(=O)COc1c2cc([N+](=O)[O-])ccc2nn1Cc1ccccc1 |  | 145 µM | > 256 µM | > 1.77
18 | O=C(O)CCCn1c2ccc([N+](=O)[O-])cc2c(=O)n1Cc1ccccc1 |  | > 256 µM | > 256 µM | 
19 | COC(=O)Cn1c2ccc([N+](=O)[O-])cc2c(=O)n1Cc1ccccc1 | 535 µM | 26.2 µM | 129 µM | 4.92
20 | NC(=O)CCCn1c2ccc([N+](=O)[O-])cc2c(=O)n1Cc1ccccc1 | 104 µM | 31 µM | > 256 µM | > 8.26
21 | O=[N+]([O-])c1ccc2nn(Cc3ccccc3)c(OCCBr)c2c1 | 64.8 µM | > 256 µM | > 256 µM | 
